Compound activity (PubChem BioAssay)
Shown are actives, neighbours in structure and some others; about 2.5% of the full set was active somewhere.
Bfl-1 A1 inh: inhibitors of the anti-apoptotic protein A1, read as caspase activation | caspase activation, % (no concentration beside the values) | MEF A1-2A-BIM cells, Caspase-Glo 3/7 luminescence, 3 h; percent of clofoctol response, vehicle zero | 330,000 tested, 0.066% active | AID 2462;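 active = over half of replicate activation scores above 10%, or exactly half above 10 with the replicate mean above 10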
MC4R ag barr: human MC4R agonism via beta-arrestin | U2OS MC4R beta-arrestin complementation, luminescence; percent of melanotan II response, DMSO zero | activation, % at 8.9 µM | 360,000 tested, 0.98% active;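 active = activation above a per-plate cutoff, the mean activation of sample wells on that plate plus 3 SD, cut at about 8% in these data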
HGIII-sPLA2 inh: Inhibits HGIII-sPLA2 liposome hydrolysis, primary screen. QFRET BODIPY PC-A2 liposome hydrolysis, fluorescence. Q9NZ20. inhibition, % at 12.2 µM. 370,000 tested, 0.56% active;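 active = inhibition above mean plus 3 SD of compounds lying within the high and low control bounds, cut at about 19% in these data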
Target sequence (Q9NZ20 whole entry, looked up): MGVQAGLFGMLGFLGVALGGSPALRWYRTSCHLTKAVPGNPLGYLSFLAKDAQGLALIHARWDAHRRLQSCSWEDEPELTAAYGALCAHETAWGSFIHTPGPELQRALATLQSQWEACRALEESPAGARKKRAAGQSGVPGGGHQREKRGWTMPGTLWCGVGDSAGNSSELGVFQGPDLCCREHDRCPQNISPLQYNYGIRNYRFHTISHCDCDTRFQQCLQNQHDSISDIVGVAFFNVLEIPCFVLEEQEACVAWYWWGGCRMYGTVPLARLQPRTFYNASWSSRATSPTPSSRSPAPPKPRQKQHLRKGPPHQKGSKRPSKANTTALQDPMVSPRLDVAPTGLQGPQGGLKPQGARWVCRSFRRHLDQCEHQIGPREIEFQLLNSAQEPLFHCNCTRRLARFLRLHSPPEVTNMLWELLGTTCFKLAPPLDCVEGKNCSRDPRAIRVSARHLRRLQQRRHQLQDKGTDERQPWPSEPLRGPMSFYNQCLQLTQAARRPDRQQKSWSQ
Granule exo inh: blocks lytic granule exocytosis; TALL-104 LAMP-1 surface exposure, flow cytometry; cells stimulated with thapsigargin and PMA; inhibition, % at 10 µM; 360,000 tested, 0.66% active;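 active = inhibition above about 55%, limit read from the data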
MC4R antag cAMP: human MC4R antagonism in cAMP assay. inhibition, % at 6.5 µM. MC4R-expressing cells, MTII-stimulated cAMP, LANCE TR-FRET. 360,000 tested, 0.48% active;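 active = inhibition above its plate's cutoff, the mean of tested wells on that plate plus 3 SD, cut at about 29% in these data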
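material = U2OS cells stably expressing human melanocortin 4 receptor (MC4R) | also added = Melanotan II challenge | dosing = single nominal compound dose of 6.5 µM | detection = TR-FRET with Eu-cAMP and labeled anti-cAMP, 671 nm | replication = singlicate | timing = compound 30 min, challenge 1 h, detection 1 h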
NTR1 agonist: NTR1 (human) agonism; AID 493036; 330,000 tested, 0.17% active; NTR1-U2OS beta-arrestin-GFP spot imaging, agonist mode; activation, % at 20 µM;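 active = activation at or above 40% of the spot to cytoplasm intensity ratio, with at least 20 cells analyzed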
NTR1 ag confirm: confirmation of agonists of human NTR1; shares compounds with NTR1 agonist; NTR1-U2OS beta-arrestin-GFP translocation imaging; activation, % at 20 µM; 480 tested, 38% active; AID 504550;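 active = mean activation at 20 µM of at least 40%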
Each line names hits and unclear results; the compound was inactive in the other large screens (follow-up assays come after a bar, where shown).

Nc1ccc(S(=O)(=O)Nc2nccc(/C=C/c3ccc([N+](=O)[O-])cc3)n2)cc1	none
COc1ccc(CCNC(=O)c2cc3c(=O)n4cccc(C)c4nc3n(Cc3ccco3)c2=N)cc1OC	NTR1 agonist 42 | NTR1 ag confirm inactive
CCOC(=O)[C@H]1[C@H]2COc3cc(OC)ccc3[C@@H]2N2C(=O)c3cc(C)ccc3NC(=O)[C@@]12C	none
N=c1c(C(=O)NCc2ccc(F)cc2)cc2c(=O)n3ccccc3nc2n1Cc1ccco1	NTR1 agonist 41 | NTR1 ag confirm inactive
COc1ccccc1N(CC(=O)N/N=C/c1ccc(OCC(=O)NCc2ccco2)cc1)S(=O)(=O)c1ccc(C)cc1	none (no result: HGIII-sPLA2 inh)
CCOC(=O)/C(=C\c1cccc(O)c1)c1nc2sc(C)c(C)c2c(=O)[nH]1	NTR1 agonist 43 | NTR1 ag confirm 51
COc1ccc(CN2C[C@H](COCc3ccccc3)Oc3cccc(F)c3S2(=O)=O)cc1	none (no result: Bfl-1 A1 inh, MC4R ag barr, Granule exo inh, MC4R antag cAMP, NTR1 agonist)
CCOc1ccc2nc(N(CCN(C)C)C(=O)/C=C/c3cccs3)sc2c1	none (no result: HGIII-sPLA2 inh)
O=C(/C=C/c1cccc(OCc2ccccc2)c1)c1cccnc1	NTR1 agonist 54 | NTR1 ag confirm inactive
COc1cccc(C(C[N+](=O)[O-])c2c(C)[nH]n(-c3ccccc3)c2=O)c1 (stereo not given)	NTR1 agonist 51 | NTR1 ag confirm inactive
C#CCOCCOCCOCCNc1nc(N2CCN(C(=O)CCCCCCCCCCNC(=O)[C@H](CCCCN)n3cc(C[C@@H](C)CC)nn3)CC2)nc(N2CCN(C(=O)CCCCCCCCCCNC(=O)[C@@H]([C@H](C)O)n3cc(C)nn3)CC2)n1	Granule exo inh 97.3, MC4R antag cAMP 43.9 (no result: HGIII-sPLA2 inh)
CCCCCCCCN1C(=O)[C@@H](CC(=O)NCc2ccc(OC)c(OC)c2)C[C@@]2(C(=O)OC)C1=C[C@H](C(C)(C)C)O[C@@H]2C	none (no result: Bfl-1 A1 inh, MC4R ag barr, Granule exo inh, MC4R antag cAMP, NTR1 agonist)
CCc1ccc(/C=C2\SC(=S)N(CCCC(=O)N3CCN(C)CC3)C2=O)cc1	Granule exo inh 72.0 (no result: Bfl-1 A1 inh, NTR1 agonist)
O=[N+]([O-])c1ccc(C2CC(c3ccccc3)=Nc3ccccc3S2)cc1 (stereo not given)	NTR1 agonist 62 | NTR1 ag confirm inactive
C[C@@H]1OCN(C)[C@H]2C[C@H]3c4[nH]c5cccc(-c6ccccc6)c5c4CCN3C[C@@H]12	none (no result: Bfl-1 A1 inh, MC4R ag barr, Granule exo inh, MC4R antag cAMP, NTR1 agonist)
O=C1/C(=C/c2cccnc2)Oc2cc(OS(=O)(=O)c3ccccc3)ccc21	NTR1 agonist 42 (no result: HGIII-sPLA2 inh) | NTR1 ag confirm inactive
COC(=O)c1cc(=O)n(-c2ccc(F)cc2)c(=Nc2ccc(F)cc2)s1	NTR1 agonist 50 | NTR1 ag confirm 52
Cc1nn(Cc2ccccc2Cl)c(C)c1NC(=O)c1cc(-c2ccc(F)cc2)on1	MC4R ag barr 8.9
Cc1ccc(OCC(=O)N/N=C\c2cn(Cc3ccccc3)c3ccccc23)cc1C	NTR1 agonist 41 | NTR1 ag confirm inactive
N#Cc1ccc(Nc2nc(-c3ccc(O)cc3O)cs2)cc1C(F)(F)F	MC4R ag barr 20, NTR1 agonist 41 (no result: HGIII-sPLA2 inh) | NTR1 ag confirm 70
COC(=O)[C@]12C[C@H](CC(=O)N3CCOCC3)C(=O)N(CCC3=CCCCC3)C1=C[C@H](C(C)C)O[C@@H]2C1CC1	none (no result: Bfl-1 A1 inh, MC4R ag barr, Granule exo inh, MC4R antag cAMP, NTR1 agonist)
Cc1cc(C)cc(NC(=O)/C(C#N)=C/c2cn(CC(=O)NCc3ccco3)c3ccccc23)c1	Bfl-1 A1 inh 16.6
Cc1cccn2c(=O)c3cc(C(=O)NCc4ccco4)c(=N)n(CCc4ccccc4)c3nc12	none (no result: Bfl-1 A1 inh)
CCN(CC)C(=O)CC[C@H]1CC[C@]2(CCCN(S(C)(=O)=O)C2)O1	none (no result: Bfl-1 A1 inh, MC4R ag barr, Granule exo inh, MC4R antag cAMP, NTR1 agonist)
CCCCOCC(O)Cn1c(C)nc2ccccc21 (stereo not given)	none
O=C(COC(=O)c1cnccn1)NCCc1ccccc1	none
Cc1ccccc1-n1c(=O)[nH]c(=O)c2c(N)c(C(=O)c3ccc(Cl)cc3)sc21	NTR1 agonist 40 | NTR1 ag confirm inactive
COC(=O)COc1ccc(/C=N/NC(=O)CN(c2ccccc2OC)S(=O)(=O)c2ccccc2)cc1	NTR1 agonist 75 | NTR1 ag confirm 76
Cc1nc(Cc2nnc(SCC(=O)N3CCN(c4ccccc4)CC3)o2)cs1	none (no result: Bfl-1 A1 inh)
COc1ccc(S(=O)(=O)Oc2ccc3c(c2)O/C(=C\c2cccnc2)C3=O)cc1	NTR1 agonist 43 | NTR1 ag confirm inactive
C/C(=N\NC(=O)c1nnn(-c2nonc2N)c1CN(C)c1ccccc1)c1cccs1	none
CCC(C)Sc1cccc(-c2nc3ccccn3c2NCc2ccccc2)c1 (stereo not given)	NTR1 agonist 40 | NTR1 ag confirm inactive
COC(=O)c1cc(=O)n(Cc2cccs2)c(=Nc2ccc(F)cc2)s1	NTR1 agonist 42 | NTR1 ag confirm inactive
N=c1n(CC(=O)c2cccs2)c2ccccc2n1Cc1ccccc1	none
CCN1CCN(CCCNC(=O)c2ccc(/C=C3/Sc4ccccc4N(Cc4ccccc4F)C3=O)cc2)CC1	Granule exo inh 70, NTR1 agonist 41 | NTR1 ag confirm inactive
Cc1ccc(C(=O)Nc2nnc(NC(=S)Nc3ccccc3)s2)cc1	NTR1 agonist 73 | NTR1 ag confirm 58
COc1cc(C2NC(=O)c3ccccc3O2)cc(OC)c1OC (stereo not given)	none
Cn1c2ccccc2c(=O)c2c(=O)n(Cc3ccco3)c(-c3ccc(C(C)(C)C)cc3)nc21	NTR1 agonist 40 (no result: MC4R ag barr, HGIII-sPLA2 inh, Granule exo inh, MC4R antag cAMP) | NTR1 ag confirm inactive
O=S1(=O)c2ccc(Br)cc2OC[C@H](Cc2ccccc2)N1Cc1cn(CCC2OCCO2)nn1	none (no result: Bfl-1 A1 inh, MC4R ag barr, Granule exo inh, MC4R antag cAMP, NTR1 agonist)
CCOc1ccc(C(=O)Nc2nnc(NC(=S)Nc3ccccc3)s2)cc1	NTR1 agonist 61 | NTR1 ag confirm 46
CCOC(=O)C1(Cc2ccccc2)CCN(Cc2ccccc2[N+](=O)[O-])CC1	none (no result: Bfl-1 A1 inh, MC4R ag barr, Granule exo inh, MC4R antag cAMP, NTR1 agonist)
O=C(/C=C/c1cccnc1)c1ccc(F)c(F)c1	NTR1 agonist 61 | NTR1 ag confirm 69
Oc1ccc(/C=N/Nc2nc(-c3ccc(Cl)cc3)cc(C(F)(F)F)n2)cc1	MC4R ag barr 14, NTR1 agonist 61 | NTR1 ag confirm inactive
O=C(C1=C[C@H](C2CCCCC2)C[C@H](OCCCCO)O1)N1CCN(Cc2ccccc2)CC1	none
C/C=C/c1ccc(OCCOc2cc(C=O)ccc2OC)c(OC)c1	none
S=C(Nc1ccccc1)N1CCCCC1	none
O=C(CN(c1cccc(C(F)(F)F)c1)S(=O)(=O)c1ccc(Cl)c([N+](=O)[O-])c1)NCc1ccccc1	NTR1 agonist 43 | NTR1 ag confirm inactive
S=c1[nH]nc(-c2cc(-c3ccccc3)n[nH]2)n1N=Cc1cccc(Oc2ccccc2)c1	none (no result: Bfl-1 A1 inh, MC4R ag barr, Granule exo inh, MC4R antag cAMP, NTR1 agonist)
N#CCCn1c(-c2nonc2NC(=O)c2ccccc2Cl)nc2ccccc21	none
COc1ccc(NC(=O)c2cccc(N3C(=O)c4cccc([N+](=O)[O-])c4C3=O)c2)cc1	none
Cn1c(N)c(C(=O)COC(=O)c2cc(C3CC3)nc3ccccc23)c(=O)n(Cc2ccccc2)c1=O	NTR1 agonist 40 | NTR1 ag confirm inactive
CSc1nnc(NC(=O)C23CC4CC(CC(C4)C2)C3)s1	NTR1 agonist 52 | NTR1 ag confirm 53
